Drawing on ChEMBL document CHEMBL3232852, “Bexarotene prodrugs: targeting through cleavage by NQO1 (DT-diaphorase)” (Bioorg Med Chem Lett, 2014), this text covers Drug metabolism for seven molecules.

Series [1] in a line: Activity of pig liver esterase at 5 uM after 180 mins. In kind it is ADME, Sus scrofa. The note with it: 3 h. A digest of the protocol: (§1)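 Porcine liver esterase at a final 76 µg/mL (1.3 U/mL) in tris buffer pH 7.4. Conjugates were incubated at 5 µM and monitored for ester cleavage and free bexarotene over 180 min and up to 24 h. Ethylbenzoate was the reference substrate at 100 µM.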

Series [2] has as its target T1, NAD(P)H dehydrogenase [quinone] 1 (Homo sapiens, UniProt P15559). The series is described as follows: Prodrug conversion assessed as NQO1 (unknown origin)-mediated bexarotene formation at 5 uM by HPLC analysis in presence of 300 uM NADH followed by addition of NADH at 30 and 60 mins. Format: ADME. The note with it: 1 h. Summed up:
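Same NQO1 incubation: 5 µM compound, 37 ± 1 °C, diaphorase 50 U/mL, 0.07% BSA and 300 µM NADH in tris pH 7.4. Extra NADH was added at 30 and 60 min to test cofactor depletion. Bexarotene formation was read by RP-18 HPLC, in triplicate.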

In series [3] the target is T1, NAD(P)H dehydrogenase [quinone] 1. The series is described as follows: Prodrug conversion assessed as NQO1 (unknown origin)-mediated bexarotene formation at 5 uM by HPLC analysis in presence of NADH. Format: ADME. Summed up:
(§2)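 DMSO stocks were diluted 100-fold with tris buffer, and compound (5 µM) was incubated at 37 ± 1 °C with or without diaphorase (NQO1, 50 U/mL). The mix held 0.07% BSA and 300 µM NADH in tris pH 7.4. Bexarotene release was followed by RP-18 HPLC (acetonitrile/water); incubations ran up to 24 h, in triplicate.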

Series [4] has the same target. The series is described as follows: Prodrug conversion assessed as NQO1 (unknown origin)-mediated bexarotene formation at 5 uM after 4 to 24 hrs by HPLC analysis in presence of NADH. In kind it is ADME. A digest of the protocol: as §2
Series [5] in a line: Activity of pig liver esterase at 100 uM after 7 mins. In kind it is ADME, Sus scrofa. A digest of the protocol:
as §1

T1 sequence (P15559 whole entry): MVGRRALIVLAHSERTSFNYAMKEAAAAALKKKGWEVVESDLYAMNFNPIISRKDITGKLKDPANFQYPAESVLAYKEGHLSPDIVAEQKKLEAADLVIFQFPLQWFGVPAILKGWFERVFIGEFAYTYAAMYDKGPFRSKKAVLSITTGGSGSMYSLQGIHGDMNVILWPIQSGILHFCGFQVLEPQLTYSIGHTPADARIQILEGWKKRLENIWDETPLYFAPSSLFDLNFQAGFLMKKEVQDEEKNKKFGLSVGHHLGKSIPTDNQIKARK

`C=C(c1ccc(C(=O)OCc2c3c(n(C)c2C)C(=O)C=C(OC)C3=O)cc1)c1cc2c(cc1C)C(C)(C)CCC2(C)C`: the Drug metabolism entry in series [1] and in series [2] was “metabolite_notdetected” throughout. Consider `C=C(c1ccc(C(=O)OCc2c3c(n(C)c2C)C(=O)C(C)=C(OC)C3=O)cc1)c1cc2c(cc1C)C(C)(C)CCC2(C)C`, for which the Drug metabolism result in series [3] was “metabolite_detected”; in series [2] it was “metabolite_notdetected”.

In the case of `C=C(c1ccc(C(=O)OCc2cn(C)c3c2C(=O)C(OC)=CC3=O)cc1)c1cc2c(cc1C)C(C)(C)CCC2(C)C`, the Drug metabolism entry is reported as “metabolite_detected” in series [3] and “metabolite_notdetected” in series [2]. Consider `C=C(c1ccc(C(=O)OCc2c(C)c3c(n2C)C(=O)C=C(OC)C3=O)cc1)c1cc2c(cc1C)C(C)(C)CCC2(C)C`, for which the Drug metabolism entry in series [4] and in series [2] was “metabolite_notdetected” each time. As to `COC1=CC(=O)c2c(c(COc3ccc([N+](=O)[O-])c(C)c3)c(C)n2C)C1=O`, the Drug metabolism result in series [3] was “metabolite_detected”. Regarding `COC1=CC(=O)c2c(c(C)c(COc3ccc([N+](=O)[O-])c(C)c3)n2C)C1=O`, the Drug metabolism entry in series [3] is listed as “metabolite_detected”. With `CCOC(=O)c1ccccc1` [ETHYL BENZOATE], in series [5], the Drug metabolism result was “metabolite_detected”.
